The record followed here is ChEMBL document CHEMBL3997766, “Synthesis and pre-clinical studies of new amino-acid ester thiazolide prodrugs” (Eur J Med Chem, 2017).

Data set [1] deals with Rattus norvegicus. As to the kind of experiment: Toxicity in Sprague-Dawley rat assessed as mortality at 100 to 1000 mg/kg administered as single dose via oral gavage. Format: organism-based. The note with it: in vivo. In outline:
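CNS safety study in rats: single oral-gavage doses of 100, 300 or 1000 mg/kg to 3 groups of 10 (5M/5F), with an untreated control group. Clinical signs (activity, abdominal tone, breathing, tremors, pain response) were recorded at 4 and 24 h after dosing, and mortality was noted.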

For data set [2], the system named is Rattus norvegicus. Kind of data set: Toxicity in Sprague-Dawley rat assessed as body weight gain at 75 mg/kg administered as oral gavage qd for 28 consecutive days measured during last 3 weeks of dosing. Format: organism-based. The note with it: in vivo, 504 h. In outline: (§1)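 Sub-acute study in Sprague-Dawley rats dosed orally with a suspension at 10, 30 and 75 mg/kg once daily for 28 consecutive days. Four groups of up to 30 rats each (15M/15F).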

Data set [3] concerns Rattus norvegicus. Kind of data set: Toxicity in Sprague-Dawley rat assessed as decrease in prothrombine time at 10 to 75 mg/kg administered as oral gavage qd for 28 consecutive days followed by 2 weeks recovery period measured on day 43. Format: organism-based. As to conditions: in vivo, 336 h. In outline: as §1
For data set [4], the system named is Rattus norvegicus. Kind of data set: Toxicity in Sprague-Dawley rat assessed as increase in total bilirubin level at 30 to 75 mg/kg administered as oral gavage qd for 28 consecutive days followed by 2 weeks recovery period measured on day 43. Format: organism-based. As to conditions: in vivo, 336 h. The procedure, abridged: as §1
Data set [5] relates to Rattus norvegicus. As to the kind of experiment: Toxicity in Sprague-Dawley rat assessed as hemorrhage in duodenum at 75 mg/kg administered as oral gavage qd for 28 consecutive days measured on day 29 by microscopic method. The format is organism-based. As to conditions: in vivo. In outline:
as §1

Another data set deals with Plasma. As to the kind of experiment: Drug metabolism in Sprague-Dawley rat assessed as tizoxanide-glucuronide level in plasma administered via oral gavage qd for 28 consecutive days. Format: ADME. In outline:
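In a sub-acute study, Sprague-Dawley rats were dosed once daily for 28 consecutive days at 10, 30 or 75 mg/kg, given as a yellow suspension. There were four groups of up to 30 rats each (15M/15F) to assess systemic exposure.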

In data set [6] the test system is Rattus norvegicus. As to the kind of experiment: Toxicity in Sprague-Dawley rat assessed as epithelial hyperplasia in stomach at 75 mg/kg administered as oral gavage qd for 28 consecutive days followed by 2 weeks recovery period by microscopic method. As to conditions: in vivo, 336 h. The format is organism-based. The procedure, abridged:
as §1

The subject of data set [7] is Rattus norvegicus. As to the kind of experiment: Toxicity in Sprague-Dawley rat assessed as erosions in stomach at 75 mg/kg administered as oral gavage qd for 28 consecutive days followed by 2 weeks recovery period by microscopic method. Format: organism-based. As to conditions: in vivo, 336 h. The procedure, abridged: as §1

In the case of `CC(C)(C)[C@H](N)C(=O)Oc1ccccc1C(=O)Nc1ncc([N+](=O)[O-])s1.Cl`, the Activity result with Rattus norvegicus [1] is recorded as “Non-Toxic”; in the data set with Rattus norvegicus [2] it was “Non-Toxic”; with Rattus norvegicus [3], “Toxic”; in the data set with Rattus norvegicus [4], “Toxic”; in the data set with Rattus norvegicus [5] it was “Toxic”; in the data set with Rattus norvegicus [6], “Non-Toxic”. The Activity entry in the data set with Rattus norvegicus [7] is “Non-Toxic”. Moreover, in the data set on Plasma, the Drug metabolism entry is reported as “Dose-dependent effect”.
